Reference: article PMC2938439 (The Journal of Membrane Biology, 2010)
Peptide text beside a SMILES is read from it.

Legend:
[1] = CD spectroscopy, peptide and LUVs in the same cuvette; format: physicochemical; conditions: for Θ222, same cell: pH 7.0, ~25°C, error est. 10%
How it was run: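 Lipid dried from chloroform under nitrogen, then under vacuum overnight. It was hydrated in 10 mM potassium phosphate pH 7.0, vortexed, and extruded 10× under nitrogen through two stacked 0.1-μm polycarbonate filters to give LUVs. Peptide and vesicles shared one cuvette, 1-mm path. 10–30 scans, 190–260 nm, ~25°C. A vesicle-only spectrum was subtracted. Ellipticity was converted to per-residue values.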

[2] = CD spectroscopy, two-cuvette experiment; format: physicochemical; conditions: error est. 10%
How it was run: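 Two-cuvette setup: test peptide solution in cell 1 and POPC LUV suspensions in cell 2, in the light path together. LUVs were extruded through 0.1-μm filters in 10 mM potassium phosphate pH 7.0. Peptide concentration was set by UV absorbance (tyrosine ε274nm 1,440 M−1 cm−1). 10–30 scans, 190–260 nm, 1-mm path, ~25°C. Ellipticity was expressed per residue.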

[3] = monomolecular, ref Scholtz et al. [1991]; cited from earlier work
[4] = CD of Annexin B12 in solution and bound to LUVs; format: physicochemical; conditions: bound to LUVs in the presence of Ca^2+

For `CC(=O)N[C@@H](Cc1ccc(O)cc1)C(=O)N[C@@H](C)C(=O)N[C@@H](CCC(=O)O)C(=O)N[C@@H](C)C(=O)N[C@@H](C)C(=O)N[C@@H](CCCCN)C(=O)N[C@@H](C)C(=O)N[C@@H](C)C(=O)N[C@@H](CCC(=O)O)C(=O)N[C@@H](C)C(=O)N[C@@H](C)C(=O)N[C@@H](CCCCN)C(=O)N[C@@H](C)C(=O)N[C@@H](C)C(=O)N[C@@H](CCC(=O)O)C(=O)N[C@@H](C)C(=O)N[C@@H](C)C(=O)N[C@@H](CCCCN)C(=O)N[C@@H](C)C(=O)N[C@@H](C)C(=O)N[C@@H](CCC(=O)O)C(=O)N[C@@H](C)C(=O)N[C@@H](C)C(=O)N[C@@H](CCCCN)C(=O)N[C@@H](C)C(=O)N[C@@H](Cc1ccccc1)C(N)=O` [Ac-Y(AEAAKA)4F-NH2] (Ac-YAEAAKAAEAAKAAEAAKAAEAAKAF-NH2), the “molar ellipticity of the peptide” value ([1]; 25°C, buffer with LUVs up to 7 mM, 40 μM peptide) was −20(±0.5) × 10^3 deg cm^2 dmol^−1, the “Θ222, same cell” value ([1]; +0.25 mM POPC LUVs in same cuvette, 40 μM peptide) was −20,100 deg cm^2 dmol^−1 and the “Θ222, same cell” value ([1]; +3 mM POPC LUVs in same cuvette, 40 μM peptide) was −19,800 deg cm^2 dmol^−1. For the same molecule, the “Θ222, same cell” value ([1]; +5 mM POPC LUVs in same cuvette, 40 μM peptide) was −19,700 deg cm^2 dmol^−1, the “Θ222, same cell” value ([1]; +7 mM POPC LUVs in same cuvette, 40 μM peptide) was −19,700 deg cm^2 dmol^−1 and the “binding to POPC vesicles” value ([1]; same-cuvette versus two-cuvette CD spectra, LUVs up to 7 mM) was “does not bind to POPC vesicles”. For the same molecule, the “Θ222, two cells” value ([2]; +3 mM POPC LUVs in separate cuvette, peptide in buffer (40 μM)) was −20,100 deg cm^2 dmol^−1, the “Θ222, two cells” value ([2]; +5 mM POPC LUVs in separate cuvette, peptide in buffer (40 μM)) was −20,100 deg cm^2 dmol^−1 and the “Θ222, two cells” value ([2]; +7 mM POPC LUVs in separate cuvette, peptide in buffer (40 μM)) was −19,900 deg cm^2 dmol^−1. For the same molecule, the “Θ222, two cells” value ([2]; no lipid, peptide in buffer (40 μM) in cell 1, ~25°C) was −20,300 deg cm^2 dmol^−1 and the “α-helical content in buffer” value [3] was ~ 60%.

B1: Annexin B12 (protein, UniProt P26256 1-316, looked up)
Annexin-B12: MVVQGTVKPHASFNSREDAETLRKAMKGIGTDEKSITHILATRSNAQRQQIKTDYTTLFGKHLEDELKSELSGNYEAAALALLRKPDEFLAEQLHAAMKGLGTDENALIDILCTQSNAQIHAIKAAFKLLYKEDLEKEIISETSGNFQRLLVSMLQGGRKEDEPVNAAHAAEDAAAIYQAGEGQIGTDESRFNAVLATRSYPQLHQIFHEYSKISNKTILQAIENEFSGDIKNGLLAIVKSVENRFAYFAERLHHAMKGLGTSDKTLIRILVSRSEIDLANIKETFQAMYGKSLYEFIADDCSGDYKDLLLQITGH
For B1, the “CD spectrum, aqueous versus LUV-associated” value [4] was “essentially the same CD spectrum”.
